# Sampled rows, rich in hits. Any-hit rate of the full collection: about 1.5%.
# APJ antagonist = blocks the human apelin receptor APJ. inhibition, % at 20 µM. hit rate 0.32% among 330,000. P35414. CHO-K1 APJ beta-arrestin complementation, luminescence;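 active means inhibition above about 40% at 20 µM, limit read from the data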;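 further: cells challenged with 10 nM apelin-13 agonist together with compound; plate controls were apelin-13 plus DMSO wells for no effect and DMSO wells lacking apelin-13 for full effect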
# EBI2 antag = blocks human EBI2 receptor beta-arrestin signaling | P32249 | EBI2 beta-arrestin recruitment, luminescence, 7a,25-OHC stimulated | inhibition, % at 5 µM | hit rate 0.81% among 360,000; in the data active means inhibition above about 38%;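 further: enzyme fragment complementation signal reports receptor beta-arrestin coupling in cells; 0% = agonist plus DMSO wells and 100% = wells without agonist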
# APJ agonist = APJ receptor agonism | activation, % at 20 µM | hit rate 0.11% among 330,000 | AID 2520 | P35414 | CHO-K1 APJ PathHunter beta-arrestin, luminescence; 0% DMSO wells, 100% apelin;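 active means activation more than six SD over the plate average, tested at 20 µM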;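 further: 0% = DMSO alone and 100% = apelin-13 at 10 nM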
#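 assay system = CHO-K1 APJ beta-arrestin complementation cell line | input = cell density 1000 per well | dosing = compound 20 µM once, DMSO 1% | timing = compound 90 min 25 °C, reagent 1 h | measured by = luminescence from split beta-galactosidase complementation, Galacton Star/Emerald II substrate | read-out basis = APJ agonist activity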
# CXCR6 block = inhibitors of human CXCR6 receptor; O00574; inhibition, % at 20 µM; CHO-K1 PathHunter CXCR6 beta-arrestin, luminescence; hit rate 0.36% among 360,000; in the data active means inhibition above about 34%, passing the limit was not always enough;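 further: antagonist mode with CXCL16 agonist at 10 nM final; 0% = 10 nM CXCL16 with DMSO and 100% = unstimulated wells without agonist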
# Target sequence (O00574 whole entry, looked up): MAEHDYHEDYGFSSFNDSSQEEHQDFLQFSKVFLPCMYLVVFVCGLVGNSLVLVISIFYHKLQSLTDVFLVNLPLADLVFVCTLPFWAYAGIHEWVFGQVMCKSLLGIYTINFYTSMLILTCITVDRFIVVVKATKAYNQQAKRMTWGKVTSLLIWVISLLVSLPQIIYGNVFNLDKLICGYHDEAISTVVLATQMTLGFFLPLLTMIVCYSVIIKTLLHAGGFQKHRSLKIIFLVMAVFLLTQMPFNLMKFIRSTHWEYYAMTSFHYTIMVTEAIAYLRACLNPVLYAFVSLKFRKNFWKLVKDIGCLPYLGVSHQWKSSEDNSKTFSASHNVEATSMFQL
# CCR6 antag = CCR6 (human) receptor antagonism; AID 493098; hit rate 0.49% among 340,000; inhibition, % at 20 µM; CHO-K1 CCR6 PathHunter beta-arrestin, luminescence, CCL20-stimulated; P51684;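 active means compounds whose inhibition of the agonist-driven luminescence signal at 20 µM reaches about 50%, limit read from the data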;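 further: cells stimulated with CCL20 at 14 nM final; plate controls were DMSO with CCL20 for no effect and DMSO without agonist for full effect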
# Target sequence (P51684 whole entry, looked up): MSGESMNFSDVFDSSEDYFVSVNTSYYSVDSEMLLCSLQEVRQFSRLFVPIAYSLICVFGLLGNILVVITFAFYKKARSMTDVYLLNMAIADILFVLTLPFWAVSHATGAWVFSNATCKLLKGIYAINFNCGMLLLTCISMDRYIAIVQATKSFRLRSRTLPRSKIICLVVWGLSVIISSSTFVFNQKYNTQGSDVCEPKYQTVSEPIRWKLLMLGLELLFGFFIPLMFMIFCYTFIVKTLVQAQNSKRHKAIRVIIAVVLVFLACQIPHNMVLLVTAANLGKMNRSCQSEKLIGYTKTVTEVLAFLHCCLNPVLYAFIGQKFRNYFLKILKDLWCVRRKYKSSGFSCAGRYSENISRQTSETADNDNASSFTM
# EBI2 conf = confirmation of human EBI2 receptor antagonists | EBI2 beta-arrestin luminescence, 7a,25-OHC antagonism | inhibition, % at 5 µM | shares compounds with EBI2 antag | hit rate 29% among 2,400;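 active means inhibition of at least 50%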
# EBI2 ag = EBI2 agonism counter-screen; shares compounds with EBI2 antag; EBI2-expressing cells, agonist mode, luminescence, 60 min; 0% vehicle, 100% 7α,25-dihydroxycholesterol control; activation, % at 5 µM; 2,400 tested, under 10 active;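 active means activation of at least 50%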
# bGal counter = counter-screen for EBI2 antagonists: E. coli beta-galactosidase inhibition; purified beta-galactosidase, luminescent Galacton Star, 15 min; AID 652176; shares compounds with EBI2 antag; hit rate 1% among 2,400; inhibition, % at 5 µM;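 active means replicate-average signal at least 3 plate SD below neutral wells, shown as high inhibition, flagging enzyme-inhibiting false positives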;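 further: 0% = DMSO wells with enzyme and 100% = wells lacking enzyme; higher means stronger loss of beta-gal luminescence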
# Active calls of the source: *; . = not tested or not shown.
SMILES,APJ antagonist,EBI2 antag,APJ agonist,CXCR6 block,CCR6 antag,EBI2 conf,EBI2 ag,bGal counter
O=C(COC(=O)c1cc(S(=O)(=O)N2CCCCC2)ccc1N1CCOCC1)c1ccccc1Cl,.,48.1*,.,5.7,.,65.0*,-0.2,6.3
Cc1cccc(N(C)C(=O)CCS(=O)(=O)c2cc3c(cc2Cl)NC(=O)CO3)c1,-5.4,11.9,-1.6,-4.5,3.0,.,.,.
COc1cccc(OCc2nnc(SCC(=O)N3c4ccccc4Sc4ccc(Cl)cc43)o2)c1,-0.2,52.7*,-3.1,8.8,-1.4,28.2,0.2,-1.0
COc1cccc(NC(=O)Cn2c3ccccc3c3nc4n(c(=O)c32)CCCS4)c1,5.6,82.6*,-0.2,0.2,11.0,49.9,1.0,3.6
Cc1ccc(NS(=O)(=O)c2cc(C(=O)NCCSc3ccc(C)cc3)ccc2C)cc1,-8.5,44.3*,1.2,8.5,18.1,11.4,-1.7,-8.4
COCCNc1nc(NCCOc2ccccc2)c2sc(-c3ccccc3)cc2n1,.,47.3*,.,9.4,.,45.0,-0.2,6.3
COc1ccc(-c2cc(=O)c3ccc(O)cc3o2)cc1OC,.,2.8,.,-1.8,.,.,.,.
COc1ccc(C(=O)N2CCC(C(=O)N3CCN(c4ccccc4)CC3)CC2)cc1,-17.4,21.9,-2.1,10.7,15.1,.,.,.
COc1ccc(N2CSC3=C(C#N)C(c4cc(OC)ccc4OC)CC(=O)N3C2)c(OC)c1 (stereo unspecified),-15.1,-2.6,20.1,-12.5,13.5,.,.,.
CCCC(=O)Nc1ccc(C(=O)/C=C/c2ccc(SC)cc2)cc1,2.6,43.5*,-0.3,-3.5,4.1,38.2,0.0,6.0
O=C(COc1ccc(Br)cc1)N1CCOCC1,7.1,17.7,-4.8,5.8,-6.7,.,.,.
CC(C)Oc1cc(F)ccc1-c1cc(C(=O)Nc2cccc(C(F)(F)F)c2)[nH]n1,.,42.5*,.,-18.5,.,38.4,1.0,11.2
Cc1cccc(NC(=S)Nc2ccc(N3CCOCC3)cc2)c1C,9.2,-3.0,-2.8,3.3,21.7,.,.,.
O=C1c2ccccc2[C@@H]2C[C@H](NC34CC5CC(CC(C5)C3)C4)[C@@H](O)CCN12,.,-8.4,.,7.5,25.0,.,.,.
Cc1cc(C(=O)C(=O)O)c(C)n1-c1ccc(Cl)c(Cl)c1,5.3,0.7,-3.7,1.5,-4.1,.,.,.
COc1ccccc1NS(=O)(=O)c1cccc(C(=O)NCC(c2ccco2)N(C)C)c1 (stereo unspecified),1.9,7.9,-0.5,-4.9,-10.2,.,.,.
COc1ccc(CN2CCN(C(=O)c3cccs3)CC2)cc1,-17.1,-18.1,0.2,1.8,0.0,.,.,.
NC(N)=Nc1ccc(C=C2C=Cc3ccccc32)cc1,.,-5.6,.,-2.2,0.8,.,.,.
Cc1cc(C)c(S(=O)(=O)Nc2ccc(N(C)C)cc2)c(C)c1-n1cnnn1,-26.5,65.1*,1.9,-8.5,-10.5,33.4,2.2,2.8
O=C1C2C3C=CC(C3=C(c3ccccc3)c3ccccc3)C2C(=O)N1CCO (stereo unspecified),17.0,17.4,-5.1,11.4,-5.7,.,.,.
O=C(c1ccc2ccccc2c1)N1CCN(Cc2ccccc2)CC1,-19.2,90.2*,-1.8,-3.9,7.1,77.1*,0.8,5.6
O=C(NCCc1ccccc1C(F)(F)F)C1CCC(=O)N(CCCN2CCCC2=O)C1 (stereo unspecified),2.4,-12.4,-0.4,-11.1,2.6,.,.,.
CCOC(=O)c1c(NC(=O)C(F)(OC)C(F)(F)F)sc(C(=O)N2CCCCC2)c1C (stereo unspecified),0.9,-3.0,-2.7,-0.3,14.0,.,.,.
O=S(=O)(Cc1ccc(Cl)cc1)N1CCN(c2ncccn2)CC1,1.0,4.4,0.9,-17.4,-4.1,.,.,.
O=C(CN1CCOCC1)NN=C1CCCCCCCCCCC1,15.8,-5.1,0.1,-6.5,-0.6,.,.,.
SMILES,APJ antagonist,EBI2 antag,APJ agonist,CXCR6 block,CCR6 antag,EBI2 conf,EBI2 ag,bGal counter
Cc1ccc(-c2csc3nc(C)n(N)c(=O)c23)o1,-17.1,-6.7,-2.8,2.9,16.0,.,.,.
Cc1cccc(C)c1-n1nnnc1C(c1ccnc2ccccc12)N1CCN(C(=O)OCc2ccccc2)CC1 (stereo unspecified),.,40.8*,.,10.6,.,35.7,-1.2,-14.1
O=C(c1ccccc1)c1sc(Nc2ccc3c(c2)OCO3)nc1-c1ccccc1,.,49.5*,.,13.0,.,46.8,-0.1,8.7
CCCOc1ccc(C2=CC(=O)C[C@H](c3ccc(OC)cc3)C2)cc1,7.0,67.4*,-5.6,7.9,10.5,35.3,-0.2,-12.6
COc1ccc(C(=O)Nc2ccnn2C2CCN(C(=O)C3CCOC3)CC2)cc1 (stereo unspecified),11.0,-18.0,2.3,5.1,6.4,.,.,.
COc1cc(C(=O)NCCc2c[nH]c3ccccc23)ccc1OCc1c(C)noc1C,-12.9,60.9*,4.8,-5.2,8.1,49.3,-0.4,-19.2
O=C(Cc1ccccc1[N+](=O)[O-])N1CCN(c2ccccc2F)CC1,-2.0,-1.2,-1.7,-7.4,-5.9,.,.,.
CC(C)c1ccc(C(C)NCCS(=O)(=O)c2ccc(Cl)cc2)cc1 (stereo unspecified),4.5,72.3*,-2.7,5.5,11.8,48.7,0.9,11.5
CCC(C)Sc1ccc(-c2nc3ccc(C)cn3c2NCc2ccccc2)cc1 (stereo unspecified),19.4,46.5*,2.1,5.7,11.9,24.1,0.7,6.5
OC[C@@H]1CN(Cc2ccc(F)cc2)C[C@H](n2cnc3c(NC4CC4)ncnc32)O1,.,64.6*,.,-6.4,.,65.6*,1.1,9.3
COc1cc(OC)cc(C(=O)OCC(=O)c2ccc(S(=O)(=O)N3CCCCC3)cc2)c1,22.3,14.4,-8.1,23.4,32.0,.,.,.
Cc1ccc(C(=O)CC(=O)c2ccccc2C)c(O)c1,5.7,-8.8,-3.1,20.4,28.7,.,.,.
O=C(/C=C/c1ccc(Cl)cc1Cl)c1nc2ccccc2[nH]1,14.5,44.2*,-1.2,3.2,18.2,15.5,1.2,1.4
O=C1CC2(CCN(C(=O)COc3ccccc3)CC2)Oc2ccccc21,8.2,45.6*,-0.1,-1.8,3.4,19.8,1.5,3.7
N/C(=N\NC(=O)c1cccs1)c1cc2cc(Cl)ccc2oc1=O,-15.7,0.8,0.1,15.5,8.5,.,.,.
CC(OC(=O)C1=COCCO1)C(=O)Nc1ncc(Cl)cc1Cl (stereo unspecified),-2.5,-5.8,5.3,-1.9,-1.9,.,.,.
O=C(Nc1ccc2c(c1)OCCO2)C(c1ccnc2ccccc12)N1CCN(C/C=C/c2ccccc2)CC1 (stereo unspecified),.,49.6*,.,-4.2,.,41.6,-0.2,-1.2
COc1ccccc1CNc1nc(NCc2ccccc2)nc2ccsc12,.,-2.1,.,-0.5,.,.,.,.
Cc1ccc2nc(-c3ccccc3Cl)cc(C(=O)Nc3cc(C)on3)c2c1,0.8,60.1*,-2.3,-1.7,5.7,46.0,-1.2,-2.8

# Screening data: PubChem, Sanford-Burnham Center for Chemical Genomics
